Experimental findings from ChEMBL document CHEMBL1154150, “Synthesis and anticonvulsant activity of some new bishydrazones derived from 3,4-dipropyloxythiophene” (Eur J Med Chem, 2009) are described below.

Active and inactive are the calls of the source. The calls are words filed in the database; no cut-off is given here.

For series [1], the system named is Mus musculus. In words: Neurotoxicity in CF1 mouse at 100 mg/kg, ip after 0.5 hrs by rotarod test. Format: toxicity, organism-based. Details: dose 100 mg/kg, route intraperitoneal. Conditions: in vivo. In outline:
(§1)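 Rotorod neurotoxicity in male CF-1 mice (18–25 g) after i.p. compound in 0.5% methyl cellulose/water or PEG 200 at 30, 100 or 300 mg/kg; reported as number showing toxicity/number tested.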

The subject of series [2] is Mus musculus. Nature of the series: Neurotoxicity in CF1 mouse at 100 mg/kg, ip after 4 hrs by rotarod test. Format: toxicity, organism-based. Details: dose 100 mg/kg, route intraperitoneal. Conditions: in vivo. In outline: as §1
For series [3], the system named is Mus musculus. Nature of the series: Anticonvulsant activity in CF1 mouse assessed as protection against maximal electroshock-induced seizures at 30 mg/kg, ip after 0.5 hrs. Format: functional, organism-based. Details: dose 30 mg/kg. The method, boiled down:
(§2)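 Male CF-1 albino mice (18–25 g), dosed i.p. at 30, 100 or 300 mg/kg in 0.5% methyl cellulose/water or PEG 200 (0.01 ml/g); tested at intervals after dosing; protection = abolition of hind limb tonic extensor component of MES seizure; scored as protected/tested.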
For orientation: Protection in the maximal electroshock model is a classic sign of anticonvulsant action.

Series [4] relates to Mus musculus. Nature of the series: Anticonvulsant activity in CF1 mouse assessed as protection against maximal electroshock-induced seizures at 100 mg/kg, ip after 0.5 hrs. Details: dose 100 mg/kg. Format: functional, organism-based. The method, boiled down: as §2
The test system of series [5] is Mus musculus. In words: Neurotoxicity in CF1 mouse at 30 mg/kg, ip after 4 hrs by rotarod test. The format is toxicity, organism-based. Details: dose 30 mg/kg, route intraperitoneal. Particulars: in vivo. In outline: as §1
On the technique in general: Falling from the rotarod earlier than controls is read as motor impairment.

The subject of series [6] is Mus musculus. In words: Anticonvulsant activity in CF1 mouse assessed as protection against subcutaneous metrazole-induced seizures at 100 mg/kg, ip after 4 hrs. Also on record: dose 100 mg/kg. The format is functional, organism-based.
The test system of series [7] is Mus musculus. In words: Anticonvulsant activity in CF1 mouse assessed as protection against subcutaneous metrazole-induced seizures at 300 mg/kg, ip after 4 hrs. Details: dose 300 mg/kg. Format: functional, organism-based.
Series [8] relates to Mus musculus. In words: Anticonvulsant activity in CF1 mouse assessed as protection against maximal electroshock-induced seizures at 300 mg/kg, ip after 4 hrs. The format is functional, organism-based. Also on record: dose 300 mg/kg. The method, boiled down: as §2
Series [9] relates to Mus musculus. In words: Neurotoxicity in CF1 mouse at 300 mg/kg, ip after 0.5 hrs by rotarod test. The format is toxicity, organism-based. Details: dose 300 mg/kg, route intraperitoneal. Particulars: in vivo. The method, boiled down: as §1
For series [10], the system named is Mus musculus. In words: Anticonvulsant activity in CF1 mouse assessed as protection against subcutaneous metrazole-induced seizures at 100 mg/kg, ip after 0.5 hrs. Format: functional, organism-based. Also on record: dose 100 mg/kg.
Series [11] concerns Mus musculus. Nature of the series: Neurotoxicity in CF1 mouse at 30 mg/kg, ip after 0.5 hrs by rotarod test. The format is toxicity, organism-based. Details: dose 30 mg/kg, route intraperitoneal. Conditions: in vivo. The method, boiled down: as §1
Series [12] relates to Mus musculus. In words: Anticonvulsant activity in CF1 mouse assessed as protection against maximal electroshock-induced seizures at 100 mg/kg, ip after 4 hrs. The format is functional, organism-based. Also on record: dose 100 mg/kg. In outline: as §2
Series [13] concerns Mus musculus. Nature of the series: Neurotoxicity in CF1 mouse at 300 mg/kg, ip after 4 hrs by rotarod test. The format is toxicity, organism-based. Also on record: dose 300 mg/kg, route intraperitoneal. Conditions: in vivo. In outline:
as §1

In series [14] the test system is Mus musculus. In words: Anticonvulsant activity in CF1 mouse assessed as protection against maximal electroshock-induced seizures at 30 mg/kg, ip after 4 hrs. Format: functional, organism-based. Also on record: dose 30 mg/kg. The method, boiled down: as §2
Series [15] has as its system Mus musculus. In words: Anticonvulsant activity in CF1 mouse assessed as protection against maximal electroshock-induced seizures at 300 mg/kg, ip after 0.5 hrs. Format: functional, organism-based. Details: dose 300 mg/kg. The method, boiled down:
as §2

The test system of series [16] is Mus musculus. In words: Anticonvulsant activity in CF1 mouse assessed as protection against subcutaneous metrazole-induced seizures at 300 mg/kg, ip after 0.5 hrs. Also on record: dose 300 mg/kg. Format: functional, organism-based.
Series [17] concerns Mus musculus. Nature of the series: Anticonvulsant activity in CF1 mouse assessed as protection against subcutaneous metrazole-induced seizures at 30 mg/kg, ip after 4 hrs. The format is functional, organism-based. Details: dose 30 mg/kg.
In series [18] the test system is Mus musculus. Nature of the series: Anticonvulsant activity in CF1 mouse assessed as protection against subcutaneous metrazole-induced seizures at 30 mg/kg, ip after 0.5 hrs. The format is functional, organism-based. Also on record: dose 30 mg/kg.

For `CCCOc1c(C(=O)NN=C2CC(C)Sc3sc(S(N)(=O)=O)cc32)sc(C(=O)NN=C2CC(C)Sc3sc(S(N)(=O)=O)cc32)c1OCCC` (configuration not stated), the Activity result was “Toxic” in the series on Mus musculus [1]; “Non-toxic” with Mus musculus [2]; “Non-toxic” in the series with Mus musculus [5]; “Toxic” with Mus musculus [9]; “Non-toxic” in the series on Mus musculus [11]; “Toxic” with Mus musculus [13]. Also, the outcome in the series on Mus musculus [3], in the series on Mus musculus [4], in the series with Mus musculus [6], in the series on Mus musculus [7], in the series with Mus musculus [8] and with Mus musculus [10] was inactive. The outcome in the series on Mus musculus [12], in the series on Mus musculus [14], in the series on Mus musculus [15], in the series with Mus musculus [16], with Mus musculus [17] and with Mus musculus [18] was inactive.

Take `CCCOc1c(C(=O)N/N=C/c2ccc3cc(OC)ccc3c2)sc(C(=O)N/N=C/c2ccc3cc(OC)ccc3c2)c1OCCC`: the Activity result in the series with Mus musculus [1], with Mus musculus [2], in the series on Mus musculus [5], with Mus musculus [9], in the series with Mus musculus [11] and with Mus musculus [13] was “Non-toxic” in each case. In addition, the result in the series with Mus musculus [3], in the series on Mus musculus [4], with Mus musculus [6], in the series on Mus musculus [7], with Mus musculus [8] and with Mus musculus [10] was inactive. The result in the series on Mus musculus [12], with Mus musculus [14], in the series with Mus musculus [15], in the series on Mus musculus [16], in the series with Mus musculus [17] and in the series with Mus musculus [18] was inactive.

`CCCOc1c(C(=O)N/N=C(\C)c2ccccn2)sc(C(=O)N/N=C(\C)c2ccccn2)c1OCCC`: the Activity entry with Mus musculus [1], in the series with Mus musculus [2], with Mus musculus [5], with Mus musculus [9], with Mus musculus [11] and with Mus musculus [13] was “Non-toxic” in each case. Besides, the result with Mus musculus [3], in the series with Mus musculus [4], with Mus musculus [6], with Mus musculus [7], in the series on Mus musculus [8] and with Mus musculus [10] was inactive. Moreover, the outcome in the series on Mus musculus [12], in the series on Mus musculus [14], in the series on Mus musculus [15], with Mus musculus [16], in the series on Mus musculus [17] and in the series on Mus musculus [18] was inactive.

For the compound `CCCOc1c(C(=O)NN=C2CC(C)Sc3sccc32)sc(C(=O)NN=C2CC(C)Sc3sccc32)c1OCCC` (configuration not stated), the Activity entry was “Toxic” in the series on Mus musculus [1]; “Non-toxic” with Mus musculus [2]; “Non-toxic” in the series on Mus musculus [5]; “Toxic” in the series with Mus musculus [9]; “Toxic” with Mus musculus [11]; “Non-toxic” with Mus musculus [13]. Moreover, the outcome in the series on Mus musculus [3], in the series on Mus musculus [4], in the series on Mus musculus [6], in the series with Mus musculus [7], with Mus musculus [8] and with Mus musculus [10] was inactive. In addition, the result in the series on Mus musculus [12], in the series on Mus musculus [14], in the series on Mus musculus [15], in the series on Mus musculus [16], with Mus musculus [17] and with Mus musculus [18] was inactive.

In the case of `CCCOc1c(C(=O)N/N=C(\C)c2c[nH]c3ccccc23)sc(C(=O)N/N=C(\C)c2c[nH]c3ccccc23)c1OCCC`, the Activity result in the series with Mus musculus [1], with Mus musculus [2], with Mus musculus [5], with Mus musculus [9], with Mus musculus [11] and in the series with Mus musculus [13] was “Non-toxic” in each case. Also, the result in the series with Mus musculus [3], in the series on Mus musculus [4], in the series on Mus musculus [6], in the series on Mus musculus [7], in the series with Mus musculus [8] and with Mus musculus [10] was inactive. Besides, the outcome in the series with Mus musculus [12], in the series with Mus musculus [14], with Mus musculus [15], in the series on Mus musculus [16], with Mus musculus [17] and in the series with Mus musculus [18] was inactive.

With `CCCOc1c(C(=O)N/N=C(\C)c2ccc[nH]2)sc(C(=O)N/N=C(\C)c2ccc[nH]2)c1OCCC`, the Activity entry with Mus musculus [1], in the series on Mus musculus [2], in the series with Mus musculus [5], in the series on Mus musculus [9], in the series with Mus musculus [11] and in the series with Mus musculus [13] was “Non-toxic” in each case. Besides, the result with Mus musculus [3], in the series on Mus musculus [4], in the series on Mus musculus [6], in the series on Mus musculus [7], in the series on Mus musculus [8] and in the series with Mus musculus [10] was inactive. Moreover, the outcome with Mus musculus [12], in the series on Mus musculus [14], in the series on Mus musculus [15], with Mus musculus [16], in the series with Mus musculus [17] and with Mus musculus [18] was inactive.

For `CCCOc1c(C(=O)N/N=C/c2ccc3c(c2)c2ccccc2n3CC)sc(C(=O)N/N=C/c2ccc3c(c2)c2ccccc2n3CC)c1OCCC`, the Activity entry is recorded as “Toxic” with Mus musculus [1]; “Non-toxic” in the series on Mus musculus [2]; “Non-toxic” with Mus musculus [5]; “Toxic” in the series on Mus musculus [9]; “Non-toxic” in the series on Mus musculus [11]; “Non-toxic” in the series with Mus musculus [13]. The outcome with Mus musculus [3], in the series with Mus musculus [4], with Mus musculus [6], with Mus musculus [7], in the series on Mus musculus [8] and in the series with Mus musculus [10] was inactive. Also, the result with Mus musculus [12], in the series with Mus musculus [14], in the series with Mus musculus [15], in the series with Mus musculus [16], with Mus musculus [17] and in the series with Mus musculus [18] was inactive.

Take `CCCOc1c(C(=O)NN=C(C)C)sc(C(=O)NN=C(C)C)c1OCCC`: the Activity result in the series with Mus musculus [1] is “Non-toxic”; in the series with Mus musculus [2], “Non-toxic”; in the series with Mus musculus [5], “Non-toxic”; in the series with Mus musculus [9] it was “Toxic”; with Mus musculus [11], “Non-toxic”; in the series with Mus musculus [13] it was “Non-toxic”. Further, the result with Mus musculus [3], in the series on Mus musculus [4], with Mus musculus [6], in the series with Mus musculus [7], with Mus musculus [8] and in the series with Mus musculus [10] was inactive. The result in the series on Mus musculus [12], in the series on Mus musculus [14], in the series with Mus musculus [15], in the series on Mus musculus [16], in the series with Mus musculus [17] and in the series with Mus musculus [18] was inactive.

Regarding `CCCOc1c(C(=O)N/N=C/c2ccc(-c3ccccc3)cc2)sc(C(=O)N/N=C/c2ccc(-c3ccccc3)cc2)c1OCCC`, the Activity result in the series on Mus musculus [1] was “Toxic”; with Mus musculus [2] it was “Non-toxic”; in the series with Mus musculus [5], “Non-toxic”; in the series on Mus musculus [9] it was “Toxic”; with Mus musculus [11], “Non-toxic”; with Mus musculus [13], “Non-toxic”. For the same compound, the result in the series on Mus musculus [3], in the series with Mus musculus [4], with Mus musculus [6], in the series with Mus musculus [7], with Mus musculus [8] and in the series on Mus musculus [10] was inactive. Moreover, the result in the series on Mus musculus [12], in the series with Mus musculus [14], in the series on Mus musculus [15], with Mus musculus [16], in the series with Mus musculus [17] and in the series on Mus musculus [18] was inactive.
